One series deals with Plasma. The series can be described thus: Plasma concentration in PDAPP (V717F) transgenic mouse at 100 mg/kg, sc. Conditions: in vivo. The format is ADME, organism-based. A digest of the protocol: (§1)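 Brain and plasma samples from PDAPP mice dosed subcutaneously were homogenized (brain) and mixed with methanol/acetonitrile (1:1, v/v) containing internal standard to precipitate protein. After centrifugation, supernatant was diluted 4-fold with water/methanol (1:1, v/v). Drug was quantified against calibration standards by LC–MS/MS on a C18 column.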

The subject of another series is Brain. The series can be described thus: Drug level in brain of PDAPP (V717F) transgenic mouse at 100 mg/kg, sc. It counts as ADME, organism-based. Conditions: in vivo, read-out: Drug uptake. A digest of the protocol: as §1
The nature of series [1]: Drug metabolism in mouse microsomes. The format is ADME, Microsome.
For series [2], the system named is P-gp. The series can be described thus: Efflux ratio in P-gp expressing MDCK cells. It counts as ADME, cell-based, Canis lupus familiaris. Conditions: dog, MDCK-MDR1.
For series [3], the system named is P-gp. The series can be described thus: Permeability in P-gp expressing MDCK cells. It counts as ADME, cell-based, Canis lupus familiaris. The following applies: dog, MDCK-MDR1; read-out: permeability.
Series [4] in a line: Dissociation constant, pKa of the compound. It counts as physicochemical.

6 compounds from ChEMBL document CHEMBL3585284, “Preparation and biological evaluation of conformationally constrained BACE1 inhibitors” (Bioorg Med Chem, 2015) can be followed below.

By efflux ratio is commonly meant the permeability from basolateral to apical divided by that in the opposite direction, in the common usage. By pKa is commonly meant the negative logarithm of the acid dissociation constant. Read a high pKa as a group that holds its proton tightly.

Structures are written as SMILES.

Turning to `NC1=NC2CCC(NC(=O)c3cccc(Cl)c3)CC2CS1` (stereo not given), the concentration was 9.3 µM with Plasma and 0.75 µM with Brain. In addition, in series [1], the Drug metabolism result is recorded as “metabolite_notdetected”.

`NC1=NC2CCC(OC(=O)c3cccc(Cl)c3)CC2CS1.O=C(O)C(F)(F)F` (stereo not given): the efflux ratio with P-gp [2] was 2.7. The Papp in the series with P-gp [3] stood at 7.2 ×10⁻⁶ cm/s.

`Cl.NC1=N[C@]23CC[C@H](NC(=O)c4cccc(Cl)c4)C[C@@H]2[C@@H](COC3)S1`: the efflux ratio with P-gp [2] was 8.5. In addition, in series [4], the pKa amounted to 9. In addition, in the series on P-gp [3], the Papp came to 2.2 ×10⁻⁶ cm/s.

Turning to `NC1=N[C@]23CC[C@H](NC(=O)c4cccc(Cl)c4)C[C@@H]2[C@@H](COC3)S1`, the concentration was 6.7 µM with Plasma and 0.61 µM in the series with Brain. In series [1], the Drug metabolism result was “metabolite_notdetected”.

Regarding `Cl.NC1=NC2CCC(NC(=O)c3cccc(Cl)c3)CC2CS1` (stereo not given), the efflux ratio in the series on P-gp [2] was determined as 10. Further, the pKa in series [4] came to 9.7. Besides, the Papp with P-gp [3] is 2.9 ×10⁻⁶ cm/s.

In turn, `NC1=NC23CCC(NC(=O)c4cccc(Cl)c4)CC2(COC3)CS1` (racemic) showed a pKa in series [4] of 8.2.
